Assay results gathered from unrelated publications.
Each line is one published result; the experiments were not run side by side.

| Compound | system | setting | Tmax |
| --- | --- | --- | --- |
| C[C@@]1(c2cc(NC(=O)c3ccc(C#N)cn3)ccc2F)C=CSC(N)=N1 | male human, plasma | oral, 1 mg, single dose | 0.75 h |
| C#Cc1cccc(Nc2ncnc3cc(OCCOC)c(OCCOC)cc23)c1 | human, plasma | oral, 50 mg, patients | 4 h |
| CC(C)n1nc(-c2ccc3oc(N)nc3c2)c2c(N)ncnc21 | human, plasma | oral, 3 mg, multiple doses, once daily, patients | 0.97 h |
| C[C@@H](Nc1cc(F)cc(F)c1)c1cc(C(=O)N(C)C)cc2c(=O)cc(N3CCOCC3)oc12 | human, plasma | oral, 120 mg, single dose, patients | 2 h |
| Cn1cc(-c2ccc(S(=O)(=O)[C@@H]3C[C@@H](C(=O)NC4(C#N)CC4)N(C(=O)C4(C(F)(F)F)CC4)C3)c(C(F)(F)F)c2)cn1 | human, plasma | oral, 10 mg, single dose, fasted, healthy volunteers | 4.5 h |
| CC(C)(C)N/[N+]([O-])=N/OC1CCN(c2ccc(C#N)cn2)CC1 | male human, plasma | oral, single dose, healthy volunteers | 1 to 2 h |
| CCc1nc2c(C)cc(N3CCN(CC(=O)N4CC(O)C4)CC3)cn2c1N(C)c1nc(-c2ccc(F)cc2)c(C#N)s1 | human, plasma | oral, 600 mg, single dose, fed, healthy volunteers | 3.5 h |
| C[C@@H](c1ccc2nccn2c1)n1nnc2ncc(-c3cnn(C)c3)nc21 | human, plasma | oral, 200 mg | 2.5 h |
| CS(=O)(=O)CCC#N | human, plasma | oral, 1000 mg, multiple doses, once daily | 2 h |
| CCc1nc(C(N)=O)c(Nc2ccc(N3CCC(N4CCN(C)CC4)CC3)c(OC)c2)nc1NC1CCOCC1 | human, plasma | oral, 300 mg, multiple doses, patients | 6.93 h |
| Nc1cc(C(F)(F)F)c(-c2cc(N3CCOCC3)nc(N3CCOCC3)n2)cn1 | human, plasma | oral, 100 mg/day, patients | 1.5 h |
| CC(C)[C@](O)(c1ccc2cc(OC(F)F)c(OC(F)F)cc2c1)c1c[nH]nn1 | female human, plasma | oral, 450 mg, single dose | 1.9 h |
| C#C[C@]1(COP(=O)(O)OP(=O)(O)OP(=O)(O)O)O[C@@H](n2cnc3c(N)nc(F)nc32)C[C@@H]1O | human, plasma | oral, 400 mg, single dose | 12.1 h |
| COc1ccc([C@@H]2CN(C(=O)[C@@H](O)CO)C[C@@]2(C)[C@@H](C)O)cc1OC1CN(c2ccc(C)cn2)C1 | human, plasma | oral, 0.1 mg, single dose, healthy volunteers | 1 h |
| CC(C)n1cc(C#N)c2cc(-n3cc(C(=O)O)cn3)ccc21 | human, plasma | oral, 50 mg, single dose, fasted, healthy volunteers | 3 h |
| Cc1nc(NC(=O)N2CCC[C@H]2C(N)=O)sc1-c1ccnc(C(C)(C)C(F)(F)F)c1 | human, plasma | oral, 180 mg, patients | 2.46 h |
| CCO[C@H]1CCN(Cc2c(OC)cc(C)c3[nH]ccc23)[C@H](c2ccc(C(=O)O)cc2)C1 | human, plasma | oral, 50 mg, multiple doses, twice daily, patients | 2 h |
| c1cnc2ccc(Nc3nc(NC4CC4)c4nc[nH]c4n3)cc2c1 | human, plasma | oral, 800 mg/m², patients | 5 h |
| NS(=O)(=O)NCCNc1nonc1C(=NO)Nc1ccc(F)c(Br)c1 | human, plasma | oral, 100 mg, multiple doses, twice daily, steady state, patients | 2 h |
| CC(C)(Sc1ccncc1-c1ccc(C#N)c2ccccc12)C(=O)O | male human, plasma | oral, 5 mg, single dose, fasted, healthy volunteers | 0.63 h |
| CCOc1ccc(Cc2cc([C@@H]3O[C@H](CO)[C@@H](O)[C@H](O)[C@H]3O)ccc2Cl)cc1 | human, plasma | oral, 10 mg, multiple doses, steady state | 0.77 h |
| C/C(=C\c1csc(C)n1)[C@@H]1C[C@@H]2O[C@]2(C)CCC[C@H](C)[C@H](O)[C@@H](C)C(=O)C(C)(C)[C@@H](O)CC(=O)N1 | human, plasma | intravenous, 15 mg/m², patients | 0.8 h |
| CO[C@@H]1[C@H](OC(=O)N2CC(CCN3CCOCC3)C2)CC[C@]2(CO2)[C@H]1[C@@]1(C)O[C@@H]1CC=C(C)C | human, plasma | subcutaneous, 4.8 mg, single dose, healthy volunteers | 0.25 h |
| Oc1cc(O)c2c(c1)O[C@@H](c1ccc(O)c(O)c1)[C@@H](O)C2 | human, plasma | oral, 10 mg, single dose | 1 h |
| FC(F)(F)c1ccc(CNc2ccc(Cc3c[nH]c4ncc(Cl)cc34)cn2)cn1 | human, plasma | oral, 600 mg, single dose | 2.5 h |
| C=CC(=O)N1CCC(Oc2cc3c(Nc4ccc(Cl)c(Cl)c4F)ncnc3cc2OC)CC1 | human, plasma | oral, 16 mg, single dose, fed | 3.01 h |
| O=C(Nc1c(Cl)cncc1Cl)c1ccc(OC(F)F)c(OCC2CC2)c1 | human, plasma | oral, 0.5 mg, single dose | 0.75 h |
| COc1cc(N2CCC(N3CCN(C)CC3)CC2)ccc1Nc1ncnc(Nc2ccccc2S(=O)(=O)C(C)C)n1 | human, plasma | oral, 75 mg, multiple doses, patients | 3.32 h |
| CC(C)(O)c1ccccc1-c1ccc2[nH]c(/C=C/c3ccc(C(F)(F)F)cc3)nc2c1 | male human, plasma | oral, 30 mg, single dose, fasted | 3.03 h |
| C=CC(=O)N(C)CCOc1c(N)ncnc1-c1cc(F)cc(NC(=O)c2ccc(C3CC3)cc2F)c1C | human, blood | oral, 15 mg, single dose, healthy volunteers | 0.5 h |
